These results are taken from ChEMBL document CHEMBL5653606 (J Pharmacol Exp Ther, 2011).

Data set [1] is described as follows: Ratio of drug concentration in rat brain to plasma at 1 mg/kg, po administered for 4 hrs by LC/MS analysis. In kind it is ADME, organism-based. To be noted: brain and plasma. In outline: (§1)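 Male Sprague-Dawley rats received a single oral dose of 1 mg/kg. Plasma (ng/ml) and brain (ng/g tissue) drug levels were measured at 1, 2, 4, 8 and 24 h after dosing.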

Data set [2] addresses T1, Fatty-acid amide hydrolase 1 (Rattus norvegicus, UniProt P97612).
T1 sequence (P97612 whole entry): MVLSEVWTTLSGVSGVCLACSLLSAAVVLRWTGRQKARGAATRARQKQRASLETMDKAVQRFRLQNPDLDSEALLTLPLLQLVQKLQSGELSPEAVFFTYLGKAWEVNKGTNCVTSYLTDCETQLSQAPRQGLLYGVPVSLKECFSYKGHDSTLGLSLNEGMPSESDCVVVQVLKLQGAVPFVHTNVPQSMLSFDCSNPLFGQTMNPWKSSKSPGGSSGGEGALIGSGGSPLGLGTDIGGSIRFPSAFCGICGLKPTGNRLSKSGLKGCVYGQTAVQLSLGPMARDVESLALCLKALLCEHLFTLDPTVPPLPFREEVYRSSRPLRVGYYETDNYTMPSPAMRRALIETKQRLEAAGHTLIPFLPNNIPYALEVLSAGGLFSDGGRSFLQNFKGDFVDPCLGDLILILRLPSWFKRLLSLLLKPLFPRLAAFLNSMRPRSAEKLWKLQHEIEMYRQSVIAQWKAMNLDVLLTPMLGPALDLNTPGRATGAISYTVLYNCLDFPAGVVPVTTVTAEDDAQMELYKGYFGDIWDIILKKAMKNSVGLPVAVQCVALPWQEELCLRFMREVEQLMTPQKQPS
Briefly: Inhibition of rat FAAH assessed as kinact/Ki ratio incubated for 30 min in presence of glutamate dehydrogenase by 384-well format microplate reader assay.

For data set [3], the target named is T2, Fatty-acid amide hydrolase 1 (Rattus norvegicus) (UniProt P97612).
T2 sequence (whole entry): T1 sequence (P97612 whole entry)
As to the kind of experiment: In vivo inhibition of FAAH in CFA induced Sprague-Dawley rat brain at 0.1 to 10 mg/kg, po relative to control. In kind it is functional, organism-based. The following applies: dose 0.1-10 mg/kg. In outline:
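Brain and blood leukocyte membrane fractions from CFA rats after oral dosing. FAAH activity measured with 3H-labeled AEA substrate, quantifying released 3H-ethanolamine; n = 3 rats/group. Time course sampled at 1, 2, 4, 8, 24 h after 1 mg/kg.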

Data set [4] can be described thus: Brain concentration in rat at 1 mg/kg, po administered for 4 hrs by LC/MS analysis. The data set is classed as ADME, organism-based. The following applies: read-out: Ct. The method in brief: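 Rats dosed orally at 1 mg/kg. Plasma and brain concentrations measured at 1, 2, 4, 8 and 24 h.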
Data set [5] concerns Rattus norvegicus. Briefly: Antihyperalgesic activity in MIA induced Sprague-Dawley rat assessed as increased joint compression thresholds at 0.3 mg/kg, po administered once daily for 3 consecutive days and measured after 2 to 4 hrs. In kind it is functional, organism-based. To be noted: time 3.0 day. The method in brief:
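Male Sprague-Dawley rats (220–270 g), isoflurane-anesthetized, given 2 mg MIA in 0.9% saline (50 μl) intra-articular into the knee. From day 14, oral dosing at 10 ml/kg once daily for 3 days in 4% 2-hydroxypropyl-β-cyclodextrin/1% ethanol in 0.01 M HCl. Celecoxib 30 mg/kg in 0.5% methylcellulose twice daily. Joint compression threshold by digital Randall-Selitto at 2 and 4 h postdose on days 1 and 3; n = 10/group.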

Data set [6] has as its target T1, Fatty-acid amide hydrolase 1. Briefly: Inhibition of rat FAAH assessed as kinact/Ki ratio incubated for 15 min in presence of glutamate dehydrogenase by 384-well format microplate reader assay.
Another data set deals with Mus musculus. Briefly: Antinociceptive activity in C57BL6/J mouse assessed as effect in catalepsy at 1 to 10 mg/kg, po administered for 4 hrs. The following applies: dose 1-10 mg/kg. The data set is classed as functional, organism-based. In outline: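 Male C57BL/6J mice, 7 weeks old, n = 8/group, dosed orally at 1 or 10 mg/kg in PEG 300 (4 ml/kg). Tetrad tested 4 h postdose: locomotor activity, tail-immersion thermal nociception, catalepsy (assessed 60 s), body temperature. Means ± S.E.M. versus vehicle.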

Data set [7] deals with Rattus norvegicus. As to the kind of experiment: Antihyperalgesic activity in CFA induced Sprague-Dawley rat assessed as inhibition of mechanical allodynia at 0.003 to 10 mg/kg, po measured for 4 hrs by von frey test. In kind it is functional, organism-based. The following applies: dose 0.003-10 mg/kg. The method in brief: (§2)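 Male Sprague-Dawley rats (200–250 g) given 150 μl CFA (1 mg/ml in mineral oil) intraplantar in the hind paw. Mechanical paw withdrawal thresholds read with Von Frey hairs on day 5 postinjection. Dosed orally as nanocrystalline suspension in 2% polyvinylpyrrolidone/0.15% SDS in water, 10 ml/kg. PWTs taken 4 h postdose for dose-response, or at 1, 2, 4, 8, 24 h for time course.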

Data set [8] concerns the target T1, Fatty-acid amide hydrolase 1. Briefly: Inhibition of rat FAAH assessed as kinact/Ki ratio incubated for 1 min in presence of glutamate dehydrogenase by 384-well format microplate reader assay.
Data set [9] deals with T2, Fatty-acid amide hydrolase 1 (Rattus norvegicus). As to the kind of experiment: In vivo inhibition of FAAH in CFA induced Sprague-Dawley rat WBC assessed as elevation of AEA level at 0.1 to 10 mg/kg, po using 3H-labeled AEA as substrate. The data set is classed as functional, organism-based. The following applies: dose 0.1-10 mg/kg.
Data set [10] deals with T3, Fatty-acid amide hydrolase 1 (Homo sapiens) (UniProt O00519).
T3 sequence (whole entry): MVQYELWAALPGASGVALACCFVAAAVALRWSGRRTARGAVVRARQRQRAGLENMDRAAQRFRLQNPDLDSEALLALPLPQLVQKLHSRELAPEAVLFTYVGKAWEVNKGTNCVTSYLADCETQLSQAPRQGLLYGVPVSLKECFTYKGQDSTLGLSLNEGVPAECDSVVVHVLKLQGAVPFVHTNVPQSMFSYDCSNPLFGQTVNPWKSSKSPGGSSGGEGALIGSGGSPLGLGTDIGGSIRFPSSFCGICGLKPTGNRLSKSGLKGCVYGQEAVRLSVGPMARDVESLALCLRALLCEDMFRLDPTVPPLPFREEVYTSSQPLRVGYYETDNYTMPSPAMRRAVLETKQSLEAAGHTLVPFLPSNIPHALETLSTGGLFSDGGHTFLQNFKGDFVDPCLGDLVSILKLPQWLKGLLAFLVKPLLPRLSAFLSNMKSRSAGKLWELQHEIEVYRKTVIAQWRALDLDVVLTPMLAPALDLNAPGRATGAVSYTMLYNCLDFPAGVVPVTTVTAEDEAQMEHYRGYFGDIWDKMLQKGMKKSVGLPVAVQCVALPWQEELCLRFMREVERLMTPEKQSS
As to the kind of experiment: Inhibition of FAAH in human brain at 100 uM in presence of FP-rhodamine by competitive activity-based protein profiling method. In kind it is tissue-based. In outline: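 Competitive ABPP on human and mouse brain, liver and heart proteomes (membrane and soluble fractions), exposed to compound at 10 or 100 μM or to DMSO. Serine hydrolases were then labeled with FP-rhodamine. Gels were read by fluorescence scanning, and loss of band labeling (FAAH or other hydrolases by kDa) was judged.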

The nature of data set [11]: Plasma concentration in rat at 1 mg/kg, po administered for 4 hrs by LC/MS analysis. In kind it is ADME, organism-based. In outline: as §1
Data set [12] concerns Rattus norvegicus. As to the kind of experiment: Antihyperalgesic activity in CFA induced Sprague-Dawley rat assessed as complete reduction of mechanical allodynia at 3 mg/kg, po in presence of CB1 antagonist SR141716 and CB2 antagonist SR144528 by von frey test. In kind it is functional, organism-based. The method in brief: as §2

The structures appear in SMILES notation. Activity calls are given as the source filed them.

By Kp is commonly meant tissue or fluid exposure divided by exposure in the circulation. Usually IC50 stands for the concentration that inhibits the measured activity by half. A word on the inhibition: it is the change of the read-out against control, counted positive when it falls. As to `O=C(Nc1cccnn1)N1CCC(=Cc2cccc(Oc3ccc(C(F)(F)F)cn3)c2)CC1`, the Kp at 4 h in data set [1] was determined as 1.6. The IC50 was determined as 11.1 nM in data set [2], 26.7 nM in data set [6] and 43.1 nM in data set [8]. For the same compound, the inhibition in data set [3] came to 98%. Moreover, the concentration at 4 h in data set [4] was determined as 870 nM; in [11] it was 540 nM. Besides, the outcome in the data set with Rattus norvegicus [5], in the data set on Rattus norvegicus [7] and in the data set on Rattus norvegicus [12] was Active. In addition, the Activity entry with Mus musculus is “Non-Toxic”. Further, the inhibition entry in data set [9] and in data set [10] was “Active” throughout.
